This sample holds only a part of the variants without activity.
B1: tRNA (parent)
chain: GUUCCGUUGGCGUAAUGGUAACGCGUCUCCCUCCUAAGGAGAAGACUGCGGGUUCGAGUCCCGUACGGAACG

Variants of: B1
Test: yeast fitness relative to wild type (ratio to wild type); higher = fitter; tRNA-Arg(CCU), competitive growth, 37 C, YPD
In short: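 A pool of Saccharomyces cerevisiae strains, each with a tRNA-Arg(CCU) gene variant at the native genomic locus, was competed in YPD at 37°C for 24 hours across six parallel replicates. The variants had been chemically synthesised at a 3% per-site mutation rate over 69 sites, and gene amplicons before and after competition were read by 100-nucleotide paired-end sequencing. Darwinian fitness relative to wild type rested on changes in genotype frequencies. Genotypes required ≥ 100 starting reads, and estimates < 0.5 were set to 0.5.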
With U35A A36U A57G the yeast fitness was no more than 0.5.
For U35G A65G, the yeast fitness was 0.573.
With C34U C49A G52A the yeast fitness was 0.59.
With C34U C46G A65U the yeast fitness was 0.563.
C34U C55A A70U showed a yeast fitness of 0.619.
With C34U A37U A45G the yeast fitness was no more than 0.5.
Variant U35C G44A C46G G50C U53A has a yeast fitness of 0.583.
Variant A36C A37C A57C has a yeast fitness of no more than 0.5.
C34G C61U C66U gave a yeast fitness of 0.538.
U35C C61A G67C gave a yeast fitness of no more than 0.5.
U35C U59A gave a yeast fitness of 0.878.
U35C A45G C49G G56A A65C gave a yeast fitness of no more than 0.5.
U35G A43U gave a yeast fitness of 0.707.
U35G A43C showed a yeast fitness of 0.583.
Work on U35C C62A A69U yielded a yeast fitness of 0.551.
In the case of U35G C55G C62U, the yeast fitness is reported as no more than 0.5.
In the case of C34U A37U A45U A57G C61U A70G, the yeast fitness is reported as no more than 0.5.
With C34U G58C A70C the yeast fitness was no more than 0.5.
For U35G G68C, the yeast fitness was 0.619.
With U35G A69U the yeast fitness was 0.769.
With U35A A65G C66U the yeast fitness was 0.675.
C34G G38A A57G showed a yeast fitness of 0.539.
With U35C C60U C66U the yeast fitness was no more than 0.5.
C34G C55G U59C C60U G67U gave a yeast fitness of 0.555.
U35C C55G A57G gave a yeast fitness of 0.606.
U35C U54A gave a yeast fitness of no more than 0.5.
For U35C U54G, the yeast fitness was 0.552.
Variant C34G G50C G56C has a yeast fitness of no more than 0.5.
In the case of C34G G38C A40U G48C C49G, the yeast fitness is reported as no more than 0.5.
In the case of U35C A45U G68A, the yeast fitness is reported as 0.668.
Work on C34G C55U G58A yielded a yeast fitness of no more than 0.5.
With C34G G58C A65U the yeast fitness was no more than 0.5.
In the case of U35A A36G, the yeast fitness is reported as 0.65.
For C34G G38C A69U, the yeast fitness was 0.5.
A36C gave a yeast fitness of 0.705.
Variant C34U C60G A70C has a yeast fitness of no more than 0.5.
In the case of U35C U47A, the yeast fitness is reported as 0.734.
For C34G G48C C62U C66G, the yeast fitness was no more than 0.5.
In the case of U35C A42G, the yeast fitness is reported as 0.761.
For U35A C60A, the yeast fitness was 0.535.
With U35A C60U the yeast fitness was no more than 0.5.
Variant C34U A45C C60A has a yeast fitness of no more than 0.5.
In the case of A36C A37G C55A, the yeast fitness is reported as 0.534.
For C34U A45C G52A A65G, the yeast fitness was 0.688.
In the case of U35A C66U A69U, the yeast fitness is reported as no more than 0.5.
C34U A36G C66A gave a yeast fitness of no more than 0.5.
For C34U G68U A69C, the yeast fitness was no more than 0.5.
C34U C55U G67C showed a yeast fitness of 0.558.
With U35C G41A A70G the yeast fitness was 0.689.
C34U C46A gave a yeast fitness of 0.714.
In the case of C34U C46G, the yeast fitness is reported as 0.705.
With C34U A36G A40U the yeast fitness was no more than 0.5.
Variant C34G G67C has a yeast fitness of 0.604.
For U35C G48A C60A, the yeast fitness was 0.648.
For U35C G41A A43C A57G, the yeast fitness was 0.501.
In the case of U35C C49U G63C, the yeast fitness is reported as 0.548.
C34U A45C A69C A70C showed a yeast fitness of 0.569.
Work on C34U C55U G63C yielded a yeast fitness of no more than 0.5.
In the case of U35C G48A C55U A70G, the yeast fitness is reported as 0.56.
Work on C34U A43G U54C yielded a yeast fitness of no more than 0.5.
C34U G67A G68C gave a yeast fitness of 0.653.
With A36C A37C the yeast fitness was 0.54.
For U35A C46A C49G, the yeast fitness was no more than 0.5.
C34G G51C U53C showed a yeast fitness of 0.616.
Variant C34U U35G G38A C62U A65C has a yeast fitness of no more than 0.5.
U35A A43C gave a yeast fitness of 0.636.
With C34U C66U the yeast fitness was 0.555.
U35A G51C A57U gave a yeast fitness of 0.539.
With C34U C60G the yeast fitness was 0.716.
Variant C34U U54G has a yeast fitness of 0.612.
C34U U54C showed a yeast fitness of 0.569.
U35A A40U A42U C55G gave a yeast fitness of no more than 0.5.
Work on U35A U54G yielded a yeast fitness of no more than 0.5.
Work on U35A G63C yielded a yeast fitness of 0.56.
C34G U54C gave a yeast fitness of 0.569.
In the case of C34G G39C U53G G56A, the yeast fitness is reported as no more than 0.5.
With C34U U35A the yeast fitness was no more than 0.5.
A36C A37C U53G A70C gave a yeast fitness of 0.582.
C34U U35C A45G U54A showed a yeast fitness of 0.704.
For U35C A36C A45C, the yeast fitness was 0.522.
Variant U35C A57C G68C has a yeast fitness of no more than 0.5.
C34U C46A C62U gave a yeast fitness of 0.682.
C34U A65C showed a yeast fitness of 0.884.
C34U G38C C55A U64C gave a yeast fitness of no more than 0.5.
C34U U35C A69U gave a yeast fitness of no more than 0.5.
With C34G G38C A70G the yeast fitness was no more than 0.5.
With C34U G38A G44C the yeast fitness was no more than 0.5.
U35A G50A A69U showed a yeast fitness of 0.621.
With U35G A45C G56C the yeast fitness was no more than 0.5.
C34U G58C C60U C66G showed a yeast fitness of no more than 0.5.
For U35G G63A G68C, the yeast fitness was no more than 0.5.
In the case of U35C G58A, the yeast fitness is reported as 0.77.
Work on C34U A65C G67C yielded a yeast fitness of no more than 0.5.
In the case of U35C G38A, the yeast fitness is reported as 0.891.
C34U G44C A45G U47G gave a yeast fitness of no more than 0.5.
U35C A37U A43C C46U C49U G68A gave a yeast fitness of no more than 0.5.
U35A U47C gave a yeast fitness of 0.589.
In the case of C34U G44C A45C C66A, the yeast fitness is reported as 0.591.
With C34G G48C C66U the yeast fitness was 0.562.
With A36C A37U G50C the yeast fitness was 0.576.
In the case of C34U A37G A45U C49A, the yeast fitness is reported as no more than 0.5.
C34U C49U U53C gave a yeast fitness of no more than 0.5.
With C34G G38C G68C the yeast fitness was 0.582.
C34G G39A A70C showed a yeast fitness of no more than 0.5.
Variant C34U C49U C61A has a yeast fitness of no more than 0.5.
U35A C61U gave a yeast fitness of 0.765.
C34U C61G A70C gave a yeast fitness of 0.528.
For C34U C61G A70U, the yeast fitness was no more than 0.5.
For C34U G58C G63A A70C, the yeast fitness was no more than 0.5.
For U35C A42G C55A, the yeast fitness was no more than 0.5.
Work on U35A C49G G58A C60A yielded a yeast fitness of no more than 0.5.
In the case of U35C C61A A69U, the yeast fitness is reported as no more than 0.5.
With C34U A37C G63A the yeast fitness was no more than 0.5.
C34U G56A G67A showed a yeast fitness of no more than 0.5.
With U35A A57C the yeast fitness was no more than 0.5.
C34U A36G G41A U47A G58C G63C G67A showed a yeast fitness of no more than 0.5.
C34U G52A U54A C66U A69C showed a yeast fitness of no more than 0.5.
U35C G39C U47A showed a yeast fitness of no more than 0.5.
Work on A36C A37C A65C yielded a yeast fitness of no more than 0.5.
In the case of U35A C60G G67U, the yeast fitness is reported as no more than 0.5.
In the case of C34U A45C, the yeast fitness is reported as 0.6.
With C34G G50C C55G the yeast fitness was 0.59.
C34U G52A gave a yeast fitness of 0.618.
In the case of C34U U53C A69C, the yeast fitness is reported as no more than 0.5.
Variant U35C A36G G58A G67A has a yeast fitness of no more than 0.5.
For U35A A37G A40G A43U A45C, the yeast fitness was no more than 0.5.
Work on U35C A65G C66U yielded a yeast fitness of 0.675.
For U35C U47G C62U A65U, the yeast fitness was no more than 0.5.
Variant C34U C46A G50C has a yeast fitness of no more than 0.5.
Variant U35A C62A C66G has a yeast fitness of 0.66.
C34U G44C G56A gave a yeast fitness of no more than 0.5.
Work on C34U A37U A45U A57G C61U yielded a yeast fitness of no more than 0.5.
For C34U U54C A69U, the yeast fitness was no more than 0.5.
In the case of U35C A36U A40U C55U A57C, the yeast fitness is reported as 0.865.
C34U G63C gave a yeast fitness of no more than 0.5.
C34G G52A A69C gave a yeast fitness of 0.645.
Work on C34G G50A U59A yielded a yeast fitness of no more than 0.5.
For C34U G39A U47C G56A, the yeast fitness was no more than 0.5.
In the case of C34G G63A, the yeast fitness is reported as 0.633.
For C34U U47C A69U, the yeast fitness was 0.506.
With U35C G56A the yeast fitness was 0.735.
For U35A C55U, the yeast fitness was 0.564.
U35A C55A showed a yeast fitness of no more than 0.5.
With C34U A36G C49U C55G A57U G67A the yeast fitness was no more than 0.5.
With U35C G41A the yeast fitness was 0.882.
U35C C60U gave a yeast fitness of 0.546.
For U35G C49G G52C C62G A69C, the yeast fitness was no more than 0.5.
For C34G G50C, the yeast fitness was no more than 0.5.
C34U A42C A69C showed a yeast fitness of no more than 0.5.
For U35C C49G, the yeast fitness was 0.883.
A36C A37G G56C showed a yeast fitness of no more than 0.5.
With C34U U53A the yeast fitness was no more than 0.5.
C34G G39A C49G C61U gave a yeast fitness of no more than 0.5.
U35G U64C A70G gave a yeast fitness of no more than 0.5.
In the case of U35A G52A U59C C66A G67A, the yeast fitness is reported as no more than 0.5.
U35A A36G G48A C49U gave a yeast fitness of no more than 0.5.
C34U G51A gave a yeast fitness of 0.547.
For C34U G50A, the yeast fitness was 0.67.
Work on U35A A40U G41C C49A yielded a yeast fitness of no more than 0.5.
In the case of C34U U64A, the yeast fitness is reported as 0.597.
Work on U35A A42G yielded a yeast fitness of 0.681.
U35A G56A gave a yeast fitness of 0.817.
In the case of C34U A43G A69C, the yeast fitness is reported as 0.553.
Work on U35C A42C G52C yielded a yeast fitness of no more than 0.5.
With C34U G44A C49A G56C C62A A65C the yeast fitness was no more than 0.5.
In the case of C34U G41C, the yeast fitness is reported as 0.768.
U35C A42C A43G showed a yeast fitness of 0.617.

Reference: the RNAGym collection of RNA variant scans (doi:10.1126/science.aae0568)
